Measured values as given in ChEMBL document CHEMBL1687745 (Antimicrob Agents Chemother, 2009).
In brackets after ≈: the same amount, converted by molar mass. Activity calls are given as the source filed them. No cut-off for these calls is given here.

Legend:
[1] = tested on: Bacillus subtilis; experiment: Antimicrobial activity against Bacillus subtilis clinical isolate by broth microdilution method; assay type: functional
[2] = tested on: Bacillus subtilis; experiment: Inhibition of DNA synthesis in Bacillus subtilis BD54 at 5 X MIC by [3H]thymidine incorporation assay; assay type: functional, organism-based
Procedure, shortened: (§1)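 Precursors were [methyl-3H]thymidine (DNA), [5-3H]uridine (RNA), L-[4,5-3H]leucine (protein) and N-acetyl-D-[1-3H]glucosamine (cell wall). Samples taken over time, precipitated with equal volume of ice-cold 20% TCA, filtered on glass fibre, and counted. cpm plotted against time.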

[3] = tested on: Mycolicibacterium smegmatis; experiment: Antimicrobial activity against Mycobacterium smegmatis 19420 by broth microdilution method; assay type: functional
Procedure, shortened: (§2)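 Broth microdilution. Log-phase cultures (5 × 10^5 CFU/ml) seeded in 96-well plates with compound from 0 to 20 µM or 1% DMSO control. Incubated at 37°C for 16 to 20 h. Growth read as absorbance at 600 nm.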

[4] = tested on: Staphylococcus aureus; experiment: Antimicrobial activity against Staphylococcus aureus by broth microdilution method; assay type: functional; procedure, shortened: as §2
[5] = Cytotoxicity against human HeLa cells after 3 days by MTS assay in presence of 10% fetal calf serum; assay type: cell-based
[6] = tested on: Bacillus anthracis; experiment: Antimicrobial activity against Bacillus anthracis Sterne spores by broth microdilution method; assay type: functional
[7] = tested on: Burkholderia cepacia; experiment: Antimicrobial activity against Burkholderia cepacia clinical isolate by broth microdilution method; assay type: functional; procedure, shortened: as §2
[8] = tested on: Staphylococcus aureus; experiment: Antimicrobial activity against methicillin-resistant Staphylococcus aureus clinical isolate by broth microdilution method; assay type: functional
[9] = tested on: Burkholderia thailandensis; experiment: Antimicrobial activity against Burkholderia thailandensis by broth microdilution method; assay type: functional
[10] = tested on: Enterococcus faecalis; experiment: Antimicrobial activity against Enterococcus faecalis 29212 clinical isolate by broth microdilution method; assay type: functional
[11] = tested on: Burkholderia mallei; experiment: Antimicrobial activity against Burkholderia mallei ATCC 23344 by broth microdilution method; assay type: functional
[12] = tested on: Bacillus anthracis; experiment: Inhibition of spore germination in Bacillus anthracis Sterne spores at MIC after 4 hrs; assay type: functional, organism-based
[13] = tested on: Staphylococcus aureus; experiment: Antimicrobial activity against methicillin-resistant Staphylococcus aureus 1094 by broth microdilution method; assay type: functional
[14] = tested on: Bacillus anthracis; experiment: microbe, parasite or virus in culture; conditions: Ames
[15] = tested on: Bacillus anthracis; experiment: Antimicrobial activity against Bacillus anthracis Sterne vegetative cells by broth microdilution method; assay type: functional
[16] = tested on: Escherichia coli; experiment: Antimicrobial activity against Escherichia coli J53 clinical isolate by broth microdilution method; assay type: functional
[17] = tested on: Brevibacillus brevis; experiment: Antimicrobial activity against Bacillus brevis clinical isolate by broth microdilution method; assay type: functional; procedure, shortened: as §2
[18] = tested on: Staphylococcus aureus; experiment: Antimicrobial activity against Staphylococcus aureus ATCC 25923 by broth microdilution method; assay type: functional; procedure, shortened: as §2
[19] = tested on: Burkholderia pseudomallei; experiment: Antimicrobial activity against Burkholderia pseudomallei DD503 by broth microdilution method; assay type: functional
[20] = tested on: Bacillus pumilus; experiment: Antimicrobial activity against Bacillus pumilus clinical isolate by broth microdilution method; assay type: functional; procedure, shortened: as §2
[21] = tested on: Priestia megaterium; experiment: Antimicrobial activity against Bacillus megaterium clinical isolate by broth microdilution method; assay type: functional
[22] = tested on: Mycolicibacterium smegmatis; experiment: Antimicrobial activity against Mycobacterium smegmatis 35798 by broth microdilution method; assay type: functional; procedure, shortened: as §2
[23] = tested on: Bacillus subtilis; experiment: Inhibition of cell wall synthesis in Bacillus subtilis BD54 at 5 X MIC by N-acetyl-D-[1-3H] glucosamine incorporation assay; assay type: functional; procedure, shortened: as §1
[24] = tested on: Mycolicibacterium smegmatis; experiment: Antimicrobial activity against Mycobacterium smegmatis 700009 by broth microdilution method; assay type: functional; procedure, shortened: as §2
[25] = tested on: Yersinia pestis; experiment: Antimicrobial activity against Yersinia pestis by broth microdilution method; assay type: functional
[26] = tested on: Bacillus anthracis; experiment: Antimicrobial activity against Bacillus anthracis Vollum clinical isolate by broth microdilution method; assay type: functional
[27] = tested on: Enterococcus faecalis; experiment: Antimicrobial activity against Enterococcus faecalis clinical isolate by broth microdilution method; assay type: functional; procedure, shortened: as §2
[28] = tested on: Bacillus licheniformis; experiment: Antimicrobial activity against Bacillus licheniformis clinical isolate by broth microdilution method; assay type: functional
[29] = tested on: Bacillus anthracis; experiment: Antimicrobial activity against Bacillus anthracis Ames by broth microdilution method in presence of 10% fetal calf serum; assay type: functional
[30] = tested on: Bacillus anthracis; experiment: Protection against Bacillus anthracis Sterne spores induced cell death in mouse J774A1 cells assessed as live viable cells at 10 uM by Sytox green dye staining assay relative to untreated control; assay type: functional, J774.A1
[31] = tested on: Pseudomonas aeruginosa; experiment: Antimicrobial activity against Pseudomonas aeruginosa PAO1 by broth microdilution method; assay type: functional; procedure, shortened: as §2
[32] = tested on: Enterococcus faecalis; experiment: Antimicrobial activity against vancomycin-resistant Enterococcus faecalis ATCC 51575 by broth microdilution method; assay type: functional
[33] = tested on: Bacillus anthracis; experiment: microbe, parasite or virus in culture; conditions: Ames; remark: listed apart in the source
[34] = tested on: Bacillus subtilis; experiment: Inhibition of RNA synthesis in Bacillus subtilis BD54 at 5 X MIC by [5-3H]uridine incorporation assay; assay type: functional; procedure, shortened: as §1
[35] = tested on: Klebsiella pneumoniae; experiment: Antimicrobial activity against Klebsiella pneumoniae 5657 by broth microdilution method; assay type: functional; procedure, shortened: as §2
[36] = tested on: Enterococcus faecium; experiment: Antimicrobial activity against vancomycin-resistant Enterococcus faecium B42762 by broth microdilution method; assay type: functional
[37] = tested on: Bacillus anthracis; experiment: Protection against Bacillus anthracis Sterne spores induced cell death in mouse J774A1 cells assessed as dead cells at 10 uM by Sytox green dye staining assay relative to untreated control; assay type: functional, J774.A1
[38] = tested on: Bacillus subtilis; experiment: Inhibition of protein synthesis in Bacillus subtilis BD54 at 5 X MIC by L-[4,5-3H]leucine incorporation assay; assay type: functional, organism-based; procedure, shortened: as §1
[39] = tested on: Bacillus anthracis; experiment: Inhibition of spore outgrowth in Bacillus anthracis Sterne spores assessed as reduction in bacterial CFU count at 0.1 ug/ml after 4 hrs relative to untreated control; assay type: functional, organism-based
[40] = tested on: Staphylococcus aureus; experiment: Antibacterial activity against Staphylococcus aureus Smith infected in Swiss Webster mouse assessed as assessed as protection against microbe-induced mortality at 10 mg/kg, iv administered as single dose 15 mins post bacterial challenge measured 48 hrs post infection; assay type: functional
Procedure, shortened: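 Swiss Webster mice (n = 10/group) were challenged i.p. with 8.3 × 10^8 CFU. After 15 min they received a single i.v. dose in 10% dimethyl acetamide–5% dextrose in water (pH 4.0), alongside vehicle and daptomycin (10 mg/kg) controls. Survival was followed for 48 h.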

c1cc2cc(-c3ccc4cc(-c5ccc6oc(C7=NCCN7)cc6c5)[nH]c4c3)[nH]c2cc1C1=NCCN1
MIC [1]: 0.4 µg/mL (≈ 0.825 µM) | inhibition [2]: Active | MIC [3]: 0.1 µg/mL (≈ 0.206 µM) | MIC [4]: 0.7 µg/mL (≈ 1.44 µM) | CC50 at 72 h [5]: 17 µg/mL | MIC [6]: 0.4 µg/mL (≈ 0.825 µM) | MIC [7]: 22 µg/mL (≈ 45.4 µM) | MIC [8]: 2.8 µg/mL (≈ 5.78 µM) | MIC [9]: 2.8 µg/mL (≈ 5.78 µM) | MIC [10]: 0.1 µg/mL (≈ 0.206 µM) | MIC [11]: > 9.7 µg/mL | inhibition [12]: inactive | MIC [13]: 0.5 µg/mL (≈ 1.03 µM) | MBC [14]: 1.2 µg/mL (≈ 2.48 µM) | MIC [14]: 0.2 µg/mL (≈ 0.413 µM) | MIC [15]: 0.7 µg/mL (≈ 1.44 µM) | MIC [16]: 1.4 µg/mL (≈ 2.89 µM) | MIC [17]: 0.2 µg/mL (≈ 0.413 µM) | MIC [18]: 0.3 µg/mL (≈ 0.619 µM) | MIC [19]: > 9.7 µg/mL | MIC [20]: 0.4 µg/mL (≈ 0.825 µM) | MIC [21]: 0.4 µg/mL (≈ 0.825 µM) | MIC [22]: < 0.1 µg/mL | inhibition (INH) [23]: 40% | MIC [24]: < 0.1 µg/mL | MIC [25]: 9.7 µg/mL (≈ 20 µM) | MBC [26]: 0.4 µg/mL (≈ 0.825 µM) | MIC [26]: 0.4 µg/mL (≈ 0.825 µM) | MIC [27]: 0.7 µg/mL (≈ 1.44 µM) | MIC [28]: 1.4 µg/mL (≈ 2.89 µM) | MIC [29]: 1.4 µg/mL | Activity [30]: 75% | MIC [31]: > 80 µg/mL | MIC [32]: 0.1 µg/mL (≈ 0.206 µM) | MBC [33]: 2.8 µg/mL (≈ 5.78 µM) | MIC [33]: 1.4 µg/mL (≈ 2.89 µM) | inhibition (INH) [34]: 40% | MIC [35]: 16 µg/mL (≈ 33 µM) | MIC [36]: 0.1 µg/mL (≈ 0.206 µM) | Activity [37]: 24%

O=C(O)c1cn(C2CC2)c2cc(N3CCNCC3)c(F)cc2c1=O [CIPROFLOXACIN]
inhibition [2]: Active | MIC [3]: 0.1 µg/mL (≈ 0.302 µM) | inhibition [38]: Active | MIC [13]: 5 µg/mL (≈ 15.1 µM) | MIC [18]: 0.3 µg/mL (≈ 0.905 µM) | inhibition [39]: Active | MIC [22]: 0.2 µg/mL (≈ 0.604 µM) | inhibition [23]: Active | MIC [24]: 0.4 µg/mL (≈ 1.21 µM) | MIC [31]: 0.1 µg/mL (≈ 0.302 µM) | MIC [32]: 0.6 µg/mL (≈ 1.81 µM) | inhibition [34]: Active | MIC [35]: 0.2 µg/mL (≈ 0.604 µM) | MIC [36]: 20 µg/mL (≈ 60.4 µM)

CCCCCCCCCC(=O)N[C@@H](Cc1c[nH]c2ccccc12)C(=O)N[C@H](CC(N)=O)C(=O)N[C@@H](CC(=O)O)C(=O)N[C@@H]1C(=O)NCC(=O)N[C@@H](CCCN)C(=O)N[C@@H](CC(=O)O)C(=O)N[C@H](C)C(=O)N[C@@H](CC(=O)O)C(=O)NCC(=O)N[C@H](CO)C(=O)N[C@@H]([C@H](C)CC(=O)O)C(=O)N[C@@H](CC(=O)c2ccccc2N)C(=O)O[C@@H]1C
survival at 10 mg/kg [40]: 80%
